Compound activity from PubChem.
APP 5'UTR act – APP 5'UTR luciferase reporter activation. SH-SY5Y APP 5'UTR luciferase reporter, luminescence; zero percent = DMSO vehicle wells. activation, % at 2 µM. 1% of 190,000 active. AID 1276;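 active = activation above a set limit, based on mean plus 3 SD of controls, cut at about 140% in these data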
PERK inh – blocks human PERK kinase | inhibition, % at 5.6 µM | AID 1416 | 0.17% of 220,000 active | CHO PERK-DD fusion, SEAP luminescence translation reporter;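 active = inhibition above the mean inhibition of all tested compounds plus 3 SD, set separately per screening campaign, cut at about 2.9% in these data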;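 note: PERK kinase domain activated by AP20187 dimerizer at 100 nM; 0% = DMSO with dimerizer and 100% = rapamycin at 8.4 µM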
NF-kB neuron act – compounds increasing NF-kB expression in human neuronal cells. NF-kB reporter expression; active compounds read high. fold change at 12.5 µM. 1.6% of 190,000 active. AID 1239; in the data active = fold change above about 3.3
STAT1 act – STAT1 signaling activation. activation (% of control), % at 5.5 µM. 2.6% of 200,000 active. NIH 3T3 STAT1-luciferase reporter, IFN-gamma, luminescence; 100% = IFN-gamma alone, no compound. AID 932;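 active = activation above the screen-wide mean activation plus 3 SD, cut at about 130% in these data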;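 note: raw ratio to IFN-gamma control signal so 100% means no change and 0% no light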
AHR activator – activators of human aryl hydrocarbon receptor; P35869; AHR-responsive luciferase reporter cells, luminescence; activation, % at 5 µM; 2.5% of 320,000 active; in the data active = activation above about 47%;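 note: 0% = vehicle wells and 100% = reference agonist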
MDM2 E3 inh – Mdm2 E3 ligase (human) inhibition. Q00987. cell-based MDM2 ubiquitination luciferase reporter, 2 h; 0 = plate control, 100 = twice control, blank-subtracted. signal enhancement, % at 5 µM. 0.11% of 210,000 active;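 active = signal enhancement of 30% or more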;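 note: luminescence tracks abundance of the self-degrading MDM2-luciferase fusion protein; higher signal means inhibition of MDM2 E3 ligase activity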
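Assay system: stable mammalian line carrying autodegrading MDM2–luciferase fusion reporter; Input: 2000 cells in each well; Compound dosing: single-point 5 µM; Schedule: 2 h compound exposure at 37 °C; Signal: SteadyLite luciferase luminescence after 15 min room-temperature reagent incubation; Evaluation: % luminescence enhancement versus blank-corrected plate control mean; Benchmarks: plate controls and plate blanks.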
Active calls of the source: *. Hits are enriched below; roughly 4.5% of the tested compounds scored in any of these assays.

Cc1cccc(NC(=O)CSc2n[nH]c(-c3cccnc3)n2)c1 was read as AHR activator 4.
`O=C(CSc1nc2ccccc2o1)Nc1ccc(N2CCOCC2)c(Cl)c1` gave APP 5'UTR act 194*, PERK inh 2, NF-kB neuron act 1.3, STAT1 act 94, AHR activator 9 and MDM2 E3 inh -29.
Screening CCOC(=O)CN1CC23C=CC(O2)C(C(=O)Nc2ccc4c(c2)OCO4)C3C1=O (stereo unspecified) returned APP 5'UTR act -4, PERK inh 1, NF-kB neuron act 1.5, STAT1 act 108, AHR activator 70* and MDM2 E3 inh -9.
`O=C(Cc1ccccc1)Nc1nnc(-c2cccs2)s1` gave APP 5'UTR act 25, PERK inh -1, NF-kB neuron act 1.7, STAT1 act 114, AHR activator 69* and MDM2 E3 inh 6.
CC1=Nc2cc(C(=O)NCc3ccco3)ccc2Sc2ccc(C)cc21 was read as APP 5'UTR act -96, PERK inh 0, NF-kB neuron act 3.5*, STAT1 act 95, AHR activator 2 and MDM2 E3 inh 1.
Screening CC(=O)c1cccc(NS(=O)(=O)c2ccc(N/C=C\C(=O)c3ccc(C)cc3)cc2)c1 returned APP 5'UTR act 4, PERK inh -2, NF-kB neuron act 1, STAT1 act 87, AHR activator 4 and MDM2 E3 inh -12.
Screening O=c1c2ccccc2ncn1CCOCCOc1ccc([N+](=O)[O-])cc1 returned APP 5'UTR act -5, PERK inh 0, NF-kB neuron act 1.1, STAT1 act 129*, AHR activator 5 and MDM2 E3 inh -22.
For CN(Cc1cn(C)nc1-c1ccccc1F)Cc1nccn1C the results were APP 5'UTR act 9, PERK inh 0, NF-kB neuron act 0.98, STAT1 act 101, AHR activator 0 and MDM2 E3 inh -2.
CCOC(=O)c1cc(C(=O)Nc2cccc(C)c2)nn1C was read as APP 5'UTR act 130, PERK inh 0, NF-kB neuron act 6.8*, STAT1 act 135*, AHR activator 5 and MDM2 E3 inh -21.
For Oc1csc(Cc2nc(-c3ccc4ccccc4c3)cs2)n1 the results were APP 5'UTR act 29, PERK inh -1, NF-kB neuron act 1.9, STAT1 act 129*, AHR activator 83* and MDM2 E3 inh -11.
For COCCn1nnnc1C(c1cc2cc(C)ccc2[nH]c1=O)N1CCCCCC1 (stereo unspecified) the results were APP 5'UTR act 8, PERK inh 0, NF-kB neuron act 1.1, STAT1 act 100, AHR activator 9 and MDM2 E3 inh -10.
Screening CCN(c1ccccc1)S(=O)(=O)c1ccc(Oc2ccccc2C(C)=O)nc1 returned AHR activator 4.
Screening Fc1ccc(-c2nn3c(C4COc5ccccc5O4)nnc3s2)cc1 (stereo unspecified) returned APP 5'UTR act 2, PERK inh 1, NF-kB neuron act 1.5, STAT1 act 95, AHR activator 8 and MDM2 E3 inh -13.
`COc1ccc(-c2cc(-c3ccccc3)c(C#N)c(S(C)=O)n2)cc1` (stereo unspecified) gave PERK inh 0, NF-kB neuron act 3.6*, STAT1 act 105, AHR activator 1 and MDM2 E3 inh 10.
For c1coc(-c2nnc(SCc3nc4ccccc4[nH]3)o2)c1 the results were APP 5'UTR act 11, PERK inh 0, NF-kB neuron act 0.52, STAT1 act 95, AHR activator 49* and MDM2 E3 inh -8.
`S=C(Nc1ccccc1Cl)N1CCN(c2ccccn2)CC1` gave AHR activator -6.
`Cc1ccc(NC(=S)N/N=C/c2c(C)[nH]c3ccccc23)cc1` gave APP 5'UTR act 12, PERK inh 1, NF-kB neuron act 1.2, STAT1 act 113, AHR activator 75* and MDM2 E3 inh -20.
COC(=O)C(Cc1ccccc1)NC(=O)CCc1c[nH]c2ccccc12 (stereo unspecified) was read as AHR activator 8.
For O=c1cc(-c2ccccc2)nc2n1Cc1ccccc1-2 the results were APP 5'UTR act -4, PERK inh -1, NF-kB neuron act 0.74, STAT1 act 107, AHR activator 111* and MDM2 E3 inh -3.
Screening O=C(O)c1ccc(/C=N/Nc2ccc(F)cc2F)cc1 returned APP 5'UTR act 170*, PERK inh 2, NF-kB neuron act 12*, STAT1 act 115, AHR activator 0 and MDM2 E3 inh -7.
O=C(NNc1ncccc1Cl)c1c(Cl)cccc1Cl was read as APP 5'UTR act 5, PERK inh 0, NF-kB neuron act 1.1, STAT1 act 105, AHR activator -3 and MDM2 E3 inh -1.
CCC1CCCCN1C(=O)COC(=O)CN(C)S(=O)(=O)c1ccc(NC(C)=O)cc1 (stereo unspecified) was read as AHR activator 1.
For Cc1nc2sc(-c3ccccc3)cc2c(=O)n1-n1cccc1 the results were APP 5'UTR act 142*, PERK inh 0, NF-kB neuron act 1.1, STAT1 act 145*, AHR activator -8 and MDM2 E3 inh -31.
Screening O=C(NCCCc1ccccc1)c1ccc(CS(=O)Cc2ccccc2Cl)o1 (stereo unspecified) returned AHR activator 2.
O=C(CSc1ccccn1)Nc1ccc2ccccc2c1 was read as APP 5'UTR act 137*, PERK inh 1, NF-kB neuron act 3, STAT1 act 132*, AHR activator 6 and MDM2 E3 inh -15.
Cc1ccc2c(c1)NC(=O)C(CC(=O)Nc1ccc(Br)c(C)c1)O2 (stereo unspecified) was read as AHR activator 6.
Screening Cc1cccc(C(=O)Nc2c(C(=O)N(C)C)cnn2-c2ccccc2)c1 returned AHR activator 2.
Screening Cc1cccc(OCCCn2c(=O)sc3ccccc32)c1 returned APP 5'UTR act 8, PERK inh 1, NF-kB neuron act 1.8, STAT1 act 128, AHR activator -4 and MDM2 E3 inh -15.
`O=S(=O)(c1ccc(Cl)cc1)c1snnc1-c1ccccc1` gave APP 5'UTR act -96, PERK inh 0, NF-kB neuron act 6.4*, STAT1 act 99, AHR activator 1 and MDM2 E3 inh -15.
Screening COc1ccc(C(=O)NC(=S)NCc2cccnc2)cc1[N+](=O)[O-] returned APP 5'UTR act -10, PERK inh 0, NF-kB neuron act 0.93, STAT1 act 100, AHR activator 76* and MDM2 E3 inh -7.
Cc1nc2sc(-c3ccccc3)cc2c(=O)n1/N=C/N(C)C was read as APP 5'UTR act 103, PERK inh 0, NF-kB neuron act 2.4, STAT1 act 147*, AHR activator 2 and MDM2 E3 inh 8.
`O=C(Nc1cc(Cl)ccc1N1CCOCC1)c1cccnc1Cl` gave PERK inh 0, AHR activator 70* and MDM2 E3 inh 9.
